Bioassay records deposited in PubChem BioAssay by several laboratories.
Hits are enriched below; roughly 3.9% of the tested compounds scored in any of these assays.
AHR activator: activators of human aryl hydrocarbon receptor; P35869; AHR-responsive luciferase reporter cells, luminescence; activation, % at 5 µM; 2.5% of 320,000 active; AID 2796; in the data active = activation above about 47%;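 note: 0% = vehicle wells and 100% = reference agonist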
SR-BI DiI inh: mouse SR-BI HDL lipid transfer inhibition; Q61009; ldlA[mSR-BI] CHO cells, DiI-HDL uptake fluorescence, 3 h; inhibition, % at 12.5 µM; 0.96% of 320,000 active;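 active = mean replicate inhibition of at least 70% and a set share of replicates each scoring 70 or more; inconclusive = meets just one of the two criteria; inactive = fails both criteria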;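 note: 0% = median of neutral control wells and 100% = median of positive control wells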
GAA850 FXN act: activators of GAA850 frataxin (FXN) promoter; 0.56% of 360,000 active; activation, % at 6 µM; HEK293 lucGAA850 FXN promoter luciferase reporter, 24 h; percent of 10 µM SAHA response; AID 540364;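 active = activation above the average of all compounds screened plus 3 SD, cutoff fixed separately per campaign, cut at about 7.5% in these data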;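 note: 0% = DMSO wells and 100% = 10 µM SAHA wells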
SR-BI uptake up: activators of SR-BI mediated HDL lipid uptake. CHO ldlA[mSR-BI] cells, DiI-HDL uptake fluorescence, 3 h; 100 = double the neutral-control signal. 0.096% of 320,000 active. AID 504775. activation, % at 12.5 µM;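 active = mean replicate activation of at least 60% and every replicate at or above 60%; inconclusive = mean or all-replicate condition met, but not both; inactive = mean below 60% and not all replicates reaching 60%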;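 note: 0% = median plate neutral-control signal and 100% = twice that signal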
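Material: SR-BI-overexpressing, LDLR-lacking CHO cells; schedule: compound exposure 3 h, 37 °C; reagent: DiI-labelled HDL at 10 µg/mL final; technique: bottom-read fluorescence, 550/595 nm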
HIF activator: HIF pathway transcriptional activation; U2OS HRE-luciferase reporter, luminescence; normalized: DMSO 0%, desferrioxamine 100%; activation, % at 7.5 µM (by protocol); 0.32% of 300,000 active;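 active = mean activation of at least 10% of the iron chelator positive control signal, with at least half of replicates also reaching 10%; inconclusive = mean and replicate majority disagree about reaching 10%; inactive = mean and most replicates under 10%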
ABCB6 inh 2: inhibitors of human ABC transporter ABCB6 | Q9NP58 | K562-ABCB6 porphyrin accumulation, flow cytometry, 1 h; hits give low values | fluorescence ratio to DMSO, % at 10 µM | 0.19% of 360,000 active | AID 602162;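 active = fluorescence ratio to DMSO below 75%, the collection mean minus 3 SD; inconclusive = too few cells collected in the well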;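 note: signal is porphyrin accumulated inside mitochondria; 100% equals median channel fluorescence of DMSO control wells; lower ratio means ABCB6 inhibition with less porphyrin fluorescence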
Target sequence (Q9NP58 whole entry, looked up): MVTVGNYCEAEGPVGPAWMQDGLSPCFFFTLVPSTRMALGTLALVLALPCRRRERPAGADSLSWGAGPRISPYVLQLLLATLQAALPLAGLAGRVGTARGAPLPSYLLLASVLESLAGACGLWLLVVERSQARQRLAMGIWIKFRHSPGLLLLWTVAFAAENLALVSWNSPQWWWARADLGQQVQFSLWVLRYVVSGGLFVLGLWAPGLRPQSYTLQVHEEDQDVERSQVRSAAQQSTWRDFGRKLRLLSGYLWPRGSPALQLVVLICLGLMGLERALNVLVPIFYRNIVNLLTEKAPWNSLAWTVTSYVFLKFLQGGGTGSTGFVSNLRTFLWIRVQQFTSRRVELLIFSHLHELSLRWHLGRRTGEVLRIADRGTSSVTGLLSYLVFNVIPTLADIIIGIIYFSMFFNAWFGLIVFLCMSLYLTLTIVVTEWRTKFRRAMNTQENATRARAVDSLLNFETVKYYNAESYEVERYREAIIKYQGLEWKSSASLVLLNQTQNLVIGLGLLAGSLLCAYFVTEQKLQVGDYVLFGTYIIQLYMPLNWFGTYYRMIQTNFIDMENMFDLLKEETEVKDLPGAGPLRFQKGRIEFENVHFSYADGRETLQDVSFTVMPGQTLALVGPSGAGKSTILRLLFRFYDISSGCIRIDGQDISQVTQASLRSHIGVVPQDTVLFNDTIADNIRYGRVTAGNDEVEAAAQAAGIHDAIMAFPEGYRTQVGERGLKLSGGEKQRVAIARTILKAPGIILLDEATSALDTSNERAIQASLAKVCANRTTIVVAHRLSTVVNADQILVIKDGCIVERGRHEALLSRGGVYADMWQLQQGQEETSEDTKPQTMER
* hit, by the source's call; ? = inconclusive; · = no result given; ! = not active in a repeat.

SMILES | AHR activator | SR-BI DiI inh | GAA850 FXN act | SR-BI uptake up | HIF activator | ABCB6 inh 2
COc1cccc2c(N/N=C/c3ccccc3)cc(C)nc12 | 5.6 | 13.1 | 3.3 | -13.1 | -3.8 | 104.0
COc1ccc(/C=C2\CCCC3C2=NN(C(=O)c2ccco2)C3c2ccc(OC)c(OC)c2)cc1OC (centres undefined) | 3.5 | 3.8 | 4.1 | -3.8 | -0.4 | 97.0
O=C(NNc1nc(-c2ccccc2)cs1)c1ccco1 | 71.7* | 5.6 | 1.4 | -5.6 | 0.1 | 100.0
CCN1C(=O)[C@H]2[C@@H](c3ccc(C)cc3)N3C(=O)N(c4cccc(Cl)c4)C(=O)[C@@]3(C)[C@H]2C1=O | -1.2 | -9.5 | -0.2 | 9.5 | · | 98.0
Cc1ccc(/C=N/NC(=O)c2cccc3ccccc23)o1 | 7.8 | · | -0.3 | · | 0.2 | 100.0
Cc1nc2ccc(S(=O)(=O)Nc3ccc(-c4nc5cccnc5s4)cc3)cc2s1 | 68.6* | -22.5 | 2.7 | 22.5 | 2.4 | 95.0
COc1cc(NS(C)(=O)=O)c(OC)cc1NC(=O)c1ccccc1 | 9.8 | 40.8 | 1.2 | -40.8 | -0.5 | 96.0
COc1cc(-c2nc3cnccn3c2Nc2ccc3c(c2)OCCO3)ccc1O | 5.0 | 32.0 | 2.1 | -32.0 | -0.2 | 102.0
COc1cccc(-c2nnc(Nc3nc4c(F)cccc4s3)o2)c1 | 64.4* | 0.8 | 1.4 | -0.8 | 1.4 | 98.0
CN1C(=O)c2c(sc3c2CCCC3)NC1c1ccccc1O (centres undefined) | 34.7 | · | · | · | 1.2 | ·
C=CCOC(=O)C1=C[C@@H](c2cn(C(C)=O)c3ccccc23)C[C@@H](OCCCCO)O1 | 6.7 | 8.4 | -2.1 | -8.4 | -0.6 | 98.0
CC(=O)Nc1cccc(/C(C)=N/NC(=O)c2cccc(S(=O)(=O)N3CCCC3)c2)c1 | · | · | -0.8 | · | · | 72.0*
CCOC(=O)c1sc(NC(=O)Cn2nnc3sc4c(c3c2=O)CCC(C(C)(C)C)C4)nc1C (centres undefined) | 2.1 | -42.4 | 0.2 | 42.4 | 0.0 | 100.0
O=C(/C=C/c1ccccc1F)c1cccc([N+](=O)[O-])c1 | 57.6* | 15.1 | 3.5 | -15.1 | 0.3 | 108.0
CCOc1cccc(-c2c(C(=O)N/N=C(\C)c3ccncc3)nnn2-c2nonc2N)c1 | 16.4 | -10.2 | -0.4 | 10.2 | -0.4 | 91.0
CCC(=O)Oc1ccc(C(=O)Nc2cccc(C(=O)NCC(C)C)c2)cc1 | 7.8 | 39.2 | -2.1 | -39.3 | 1.8 | 99.0
COc1cccc(CNC(=O)CSc2nc3ccc(C)cc3[nH]2)c1 | 52.7* | -12.7 | 4.7 | 12.7 | -0.2 | 85.0
Cc1csc(NC(=O)CSc2sc3c(O)cc(=O)[nH]c3c2C#N)n1 | 14.5 | -23.5 | -1.0 | 23.5 | 1.4 | 99.0
OCc1ccc(N=Nc2ccccc2)cc1 | -4.2 | -7.4 | -6.2 | 7.4 | 10.4* | 94.0
Cc1ccc2nc(CSc3nc(C)cc(C)c3C#N)[nH]c2c1 | -8.1 | 28.7 | 4.1 | -28.7 | 0.7 | 91.0
C/C(=N\NC(=O)CC1N=C(Cc2ccccc2)NNC1=O)c1ccncc1 (centres undefined) | 56.7* | -12.9 | -1.6 | 12.9 | -2.2 | 100.0
C/C(=N/NC(=O)c1cccs1)c1c(C)[nH]n(-c2nc3ccccc3s2)c1=O | 14.9 | 106.7* | 0.3 | -106.7 | 0.1 | 101.0
Cc1cc2ccccc2nc1SCC(=O)Nc1nc(-c2ccccc2)cs1 | 11.0 | 10.0 | 1.2 | -10.0 | -0.3 | 102.0
CCn1c(=N)n(CC(=O)OC)c2ccccc21 | 0.1 | -5.7 | -0.9 | 5.7 | -0.2 | 88.0
Cn1nc(C(=O)NCCCN2CCCCC2)c2c1-c1ccccc1S(=O)(=O)C2 | 1.1 | -12.0 | 1.8 | 12.0 | 18.8* | 100.0
SMILES | AHR activator | SR-BI DiI inh | GAA850 FXN act | SR-BI uptake up | HIF activator | ABCB6 inh 2
O=c1cc(-c2ccccc2)nc2nc(-c3ccccc3)[nH]n12 | 73.7* | 3.7 | 2.3 | -3.7 | -0.9 | 93.0
COc1ccc(C(NC(=O)/C=C\c2ccco2)c2ccc(OC)c(OC)c2)cc1 (centres undefined) | -1.2 | 6.1 | 1.8 | -6.1 | -0.3 | 61.0*
COCCNC(=O)C(=O)NCC1OCCN1S(=O)(=O)c1cc(F)ccc1F (centres undefined) | -4.2 | -17.2 | 0.4 | 17.2 | 17.2* | 99.0
O=C(CSCc1c(Cl)cccc1Cl)Nc1ccc2c(c1)OCO2 | 47.5* | -0.1 | 0.4 | 0.1 | 0.8 | 92.0
COc1cc(-c2nc3ccccc3s2)ccc1O | 47.5* | -2.9 | 4.5 | 2.9 | 2.8 | 99.0
CCOc1ccccc1NC(=O)C1CCN(c2ccc(S(=O)(=O)N3CCCC3)cc2)CC1 | -1.3 | 51.3 | 0.1 | -51.3 | -0.7 | 96.0
Cc1ccc2c(c1)CC(C)N2S(=O)(=O)c1nnc(NC(=O)CC(C)C)s1 (centres undefined) | -2.6 | 1.8 | 0.4 | -1.8 | -0.5 | 99.0
Clc1ccc(CSc2cc3c(nn2)-c2ccccc2CC3)cc1 | 47.3* | -1.8 | 0.2 | 1.8 | · | 100.0
Cc1cccc(C(=O)N/C(=C/c2ccco2)C(=O)N2CCCCCC2)c1 | 2.1 | 1.9 | 3.5 | -1.9 | 0.2 | 99.0
Cc1ccc(C(=O)NNc2c3ccccc3nc3ccccc23)cc1 | 39.0 | 96.7* | 7.1 | -96.7 | 0.3 | 114.0
COc1cccc2sc3ccc(NCCC4CCCN4C)cc3c(=O)c12 (centres undefined) | 1.4 | 65.4 | 2.0 | -65.4 | 0.3 | 144.0
CCOC(=O)CSc1nc2cc(C)cc(C)c2cc1C#N | 11.5 | 28.2 | 2.0 | -28.2 | 1.7 | 120.0
O=C(N/N=C/c1cccc([N+](=O)[O-])c1)c1cnccn1 | 53.7* | 11.7 | 2.9 | -11.7 | -0.3 | 105.0
COc1c(Br)cc(Br)cc1/C=N/NC(=O)c1cccnc1 | · | 8.5 | -2.2 | -8.5 | 1.2 | 111.0
COc1ccc(OCCCC(=O)Nc2cccc(SC)c2)cc1 | 2.2 | -15.0 | 2.4 | 15.0 | -0.6 | 97.0
Cc1cccc(Nc2nnc(SC/C(O)=C(\C#N)c3nc4ccccc4[nH]3)s2)c1 | 35.7 | 4.4 | 2.5 | -4.3 | -0.7 | 100.0
CC(=O)C1=C(O)C(=O)N(CCc2ccccc2)C1c1ccccc1[N+](=O)[O-] (centres undefined) | 49.2* | -10.1 | 2.8 | 10.1 | 1.6 | 105.0
CN1/C(=C/C=C(C#N)C#N)C(C)(C)c2ccccc21 | -2.1 | 5.0 | -2.2 | -5.0 | -0.5 | 111.0
COc1ccc(-n2c(N)c(-c3nc4ccccc4n3C)sc2=S)cc1 | 23.4 | -0.1 | 0.8 | 0.1 | -0.1 | 109.0
CCCCN(C(=O)c1cc2c(s1)CCCC2)c1c(N)n(CCC)c(=O)[nH]c1=O | -0.6 | 3.5 | -0.5 | -3.5 | · | 102.0
c1cncc(Nc2nc(-c3cccnc3)cs2)c1 | 50.2* | -4.3 | 5.0 | 4.3 | 0.7 | 98.0
CCN(CC)S(=O)(=O)c1ccc(N/N=C/c2ccc(O)cc2O)nc1 | -3.2 | -6.6 | -5.2 | 6.6 | 117.2* | 95.0
O=C1CNCc2[nH]c3ccccc3c2N1c1ccccc1 | 54.2* | 1.3 | -0.5 | -1.3 | 0.9 | 107.0
COc1ccc(Cl)cc1NC(=O)Nc1cnccn1 | 52.9* | 13.5 | 2.0 | -13.5 | -0.2 | 96.0
